≈ marks a conversion by molar mass, not a printed value.
Assays:
[1] = Permeability of the compound at pH 7.4 after 30 mins by PAMPA; assay type: ADME; details: read-out: permeability
Method in brief: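 PAMPA at pH 7.4. A 10 mM DMSO stock is diluted into system solution buffer; its UV spectrum serves as reference. Membrane painted with GIT lipid, acceptor chamber holds acceptor solution buffer. Sandwich stirred for 30 min, aqueous boundary layer set to 40. Donor and acceptor UV spectra read at 250–500 nm. Permeability coefficient from the AUCs of reference, donor and acceptor. Single experiment in triplicate.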

[2] = Ratio of EC50 for human HepG2 cells to EC50 for Plasmodium falciparum K1 infected in human erythrocytes
[3] = Dissociation constant, pKa of the compound; assay type: physicochemical
HepG2 = experiment: Cytotoxicity against human HepG2 cells assessed as intracellular ATP level after 72 hrs by Celltiter-Glo luminescent assay; assay type: cell-based; details: HepG2, 72 h
Plasmodium falciparum [4] = experiment: Antimalarial activity against chloroquine-resistant Plasmodium falciparum K1 infected in human erythrocytes assessed as reduction in parasitemia after 72 hrs by spectrophotometry; assay type: functional, organism-based; details: K1, 72 h
Plasmodium falciparum [5] = experiment: Ratio of EC50 for chloroquine-resistant Plasmodium falciparum K1 infected in human erythrocytes to EC50 for chloroquine-sensitive Plasmodium falciparum 3D7 infected in human erythrocytes; assay type: functional
[6] = Ratio of EC50 for human HepG2 cells to EC50 for Plasmodium falciparum 3D7 infected in human erythrocytes
[7] = Solubility of the compound at pH 7.4 after 18 hrs by UV spectroscopic analysis; assay type: physicochemical; details: buffer
Method in brief: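 Kinetic solubility. A 10 mM stock is diluted 1:100 into PBS pH 7.4 and incubated 18 h at room temperature, then filtered; the filtrate is mixed 1:1 with 1-propanol. UV spectrum (250–500 nm) compared by AUC with a 1-propanol/PBS reference. Single experiment in triplicate.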

Plasmodium falciparum [8] = experiment: Antimalarial activity against chloroquine-sensitive Plasmodium falciparum 3D7 infected in human erythrocytes assessed as reduction in parasitemia after 72 hrs by spectrophotometry; assay type: functional, organism-based; details: 3D7, 72 h

Row | SMILES | Papp at 0.5 h [1] [×10⁻⁶ cm/s] | Ratio EC50 [2] | pKa [3] | EC50 (HepG2) [nM] | EC50 (Plasmodium falciparum [4]) [nM] | Ratio EC50 (Plasmodium falciparum [5]) | Ratio EC50 [6] | solubility at 18 h [7] [µM] | EC50 (Plasmodium falciparum [8]) [nM]
1 | COc1ccc(Oc2ccc3c(NCCCNCc4ccco4)ccnc3c2)cc1 | 317 | 265 | 9.28 | 5300 | 20 | 5.6 | 1479 | 14.5 (≈ 5.85 µg/mL) | 4
2 | c1cc(NCCCNCc2ccc3c(c2)OCO3)c2ccc(CC3CCCCC3)cc2n1 | 23 | 9 | 9.47 | 6290 | 701 | 17.3 | 155.2 | 4.2 (≈ 1.81 µg/mL) | 41
3 | Cc1cc(C)cc(Cc2ccc3c(NCCCNCc4ccc5c(c4)OCO5)ccnc3c2)c1 | 23 | 2.2 | 9.47 | 2250 | 1040 | 25.6 | 55.5 | 4.2 (≈ 1.91 µg/mL) | 41
4 | c1ccc(CCc2ccc3c(NCCCNCc4ccco4)ccnc3c2)cc1 | 23 | 5.5 | 9.47 | 16000 | 2930 | 63.7 | 347.8 | 4.2 (≈ 1.62 µg/mL) | 46
5 | COc1cccc(CNCCCNc2ccnc3cc(CC4CCCCC4)ccc23)c1O | 23 | 0.4 | 9.47 | 970 | 2610 | 52.7 | 19.6 | 4.2 (≈ 1.82 µg/mL) | 50
6 | c1coc(CNCCCNc2ccnc3cc(CC4CCCCC4)ccc23)c1 | 23 | 2.7 | 9.47 | 1700 | 621 | 11.2 | 30.7 | 4.2 (≈ 1.59 µg/mL) | 55
7 | FC(F)(F)c1cccc(Cc2ccc3c(NCCCNCc4ccco4)ccnc3c2)c1 | 23 | 4.3 | 9.47 | 3190 | 743 | 13.2 | 56.7 | 4.2 (≈ 1.85 µg/mL) | 56
8 | Fc1ccc(Cc2ccc3c(NCCCNCc4ccco4)ccnc3c2)cc1 | 23 | 3.4 | 9.47 | 5600 | 1660 | 28.9 | 97.5 | 4.2 (≈ 1.64 µg/mL) | 57
9 | CC(C)Cc1ccc2c(NCCCNCc3ccc4c(c3)OCO4)ccnc2c1 | 23 | 1.3 | 9.47 | 2380 | 1810 | 27.7 | 36.3 | 4.2 (≈ 1.64 µg/mL) | 66
10 | COc1ccc(F)cc1CNCCCNc1ccnc2cc(Cc3ccc(F)cc3)ccc12 | 23 | 6.1 | 9.47 | 3530 | 580 | 7.8 | 47.1 | 4.2 (≈ 1.88 µg/mL) | 75
11 | CCC(CC)c1ccc2c(NCCCNCc3ccco3)ccnc2c1 | 23 | 1.6 | 9.47 | 6760 | 4300 | 50.1 | 78.7 | 4.2 (≈ 1.48 µg/mL) | 86
12 | COc1ccc(F)cc1CNCCCNc1ccnc2cc(CC(C)C)ccc12 | 23 | 1.4 | 9.47 | 2900 | 2120 | 23.9 | 32.7 | 4.2 (≈ 1.66 µg/mL) | 89
13 | COc1ccc(F)cc1CNCCCNc1ccnc2cc(C3CCCCC3)ccc12 | 23 | 1.4 | 9.47 | 2290 | 1600 | 17.7 | 25.4 | 4.2 (≈ 1.77 µg/mL) | 90
14 | COc1ccc(F)cc1CNCCCNc1ccnc2cc(CCC(C)C)ccc12 | 23 | 2.5 | 9.47 | 890 | 360 | 3.1 | 7.7 | 4.2 (≈ 1.72 µg/mL) | 116
15 | c1coc(CNCCCNc2ccnc3cc(C4CCCCC4)ccc23)c1 | 23 | 1.2 | 9.47 | 4760 | 3900 | 33.1 | 40.4 | 4.2 (≈ 1.53 µg/mL) | 118
16 | Fc1ccc(Cc2ccc3c(NCCCNCc4ccc5c(c4)OCO5)ccnc3c2)cc1 | 23 | 21.7 | 9.47 | 5550 | 256 | 2 | 43.7 | 4.2 (≈ 1.86 µg/mL) | 127
17 | c1cc(NCCCNCc2ccc3c(c2)OCO3)c2ccc(C3CCCCC3)cc2n1 | 23 | 0.6 | 9.47 | 3020 | 4710 | 36.7 | 23.6 | 4.2 (≈ 1.75 µg/mL) | 128
18 | COc1ccc(F)cc1CNCCCNc1ccnc2cc(CCc3ccccc3)ccc12 | 23 | 2 | 9.47 | 4240 | 2140 | 16.2 | 32.1 | 4.2 (≈ 1.86 µg/mL) | 132
19 | COc1ccc(F)cc1CNCCCNc1ccnc2cc(CC3CCCCC3)ccc12 | 23 | 2.7 | 9.47 | 1830 | 687 | 5 | 13.3 | 4.2 (≈ 1.83 µg/mL) | 138
20 | CC(C)CCc1ccc2c(NCCCNCc3ccco3)ccnc2c1 | 23 | 2.4 | 9.47 | 11200 | 4600 | 26.1 | 63.7 | 4.2 (≈ 1.48 µg/mL) | 176
21 | COc1ccc(F)cc1CNCCCNc1ccnc2cc(Cc3ccc(F)cc3Cl)ccc12 | 23 | 2.2 | 9.47 | 2460 | 1110 | 5.4 | 11.8 | 4.2 (≈ 2.02 µg/mL) | 208
22 | CC(C)Cc1ccc2c(NCCCNCc3ccco3)ccnc2c1 | 23 | 3.6 | 9.47 | 16000 | 4500 | 7.7 | 27.5 | 4.2 (≈ 1.42 µg/mL) | 581
23 | c1ccc(Cc2ccc3c(NCCCNCc4ccc5c(c4)OCO5)ccnc3c2)cc1 | 23 | 5.1 | 9.47 | 6280 | 1240 | 1.7 | 8.7 | 4.2 (≈ 1.79 µg/mL) | 720

— ChEMBL document CHEMBL1833887, “Synthesis and evaluation of 7-substituted 4-aminoquinoline analogues for antimalarial activity” (J Med Chem, 2011)
